The text below walks through data of PubChem BioAssay AID623869 (Vanderbilt High Throughput Screening Facility, 2012).

Structures are written as SMILES. Out of some 2,100 compounds screened, about 75 (4%) were called active.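 Rule for the calls: active = calcium fluorescence trace judged by eye to show a response, as agonist, enhancer of the glutamate response, or inhibitor; inactive = trace judged by eye to show no response.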 What follows is part of a selection rich in actives, with near analogues and random picks from the rest.

For this assay, the target named is Metabotropic glutamate receptor 8 (Rattus norvegicus) (UniProt P70579). The experiment in a line: mGlu8-mediated intracellular calcium response modulators – cell-based, HEK293 rmGlu8, Gqi9 chimera, Fluo-4 calcium, counter-screen for GIRK activator project, confirmation (AID 623869). The conditions noted are these: HEK293 rmGlu8/Gqi9 calcium flux, Fluo-4 fluorescence; glutamate at EC20 added after compound. In short, it runs like this: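 Material: rat mGlu8 HEK-293 cells with transient Gqi9. Medium: HEPES-buffered HBSS, pH 7.4. Compound: one dose, 20 µM addition solution, 0.2% DMSO. Schedule: compound 4 min before glutamate, then 2 min recording. Technique: Fluo-4 calcium fluorescence sampled at 1 Hz.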
Chain of Metabotropic glutamate receptor 8 (Rattus norvegicus) (P70579 whole entry, looked up): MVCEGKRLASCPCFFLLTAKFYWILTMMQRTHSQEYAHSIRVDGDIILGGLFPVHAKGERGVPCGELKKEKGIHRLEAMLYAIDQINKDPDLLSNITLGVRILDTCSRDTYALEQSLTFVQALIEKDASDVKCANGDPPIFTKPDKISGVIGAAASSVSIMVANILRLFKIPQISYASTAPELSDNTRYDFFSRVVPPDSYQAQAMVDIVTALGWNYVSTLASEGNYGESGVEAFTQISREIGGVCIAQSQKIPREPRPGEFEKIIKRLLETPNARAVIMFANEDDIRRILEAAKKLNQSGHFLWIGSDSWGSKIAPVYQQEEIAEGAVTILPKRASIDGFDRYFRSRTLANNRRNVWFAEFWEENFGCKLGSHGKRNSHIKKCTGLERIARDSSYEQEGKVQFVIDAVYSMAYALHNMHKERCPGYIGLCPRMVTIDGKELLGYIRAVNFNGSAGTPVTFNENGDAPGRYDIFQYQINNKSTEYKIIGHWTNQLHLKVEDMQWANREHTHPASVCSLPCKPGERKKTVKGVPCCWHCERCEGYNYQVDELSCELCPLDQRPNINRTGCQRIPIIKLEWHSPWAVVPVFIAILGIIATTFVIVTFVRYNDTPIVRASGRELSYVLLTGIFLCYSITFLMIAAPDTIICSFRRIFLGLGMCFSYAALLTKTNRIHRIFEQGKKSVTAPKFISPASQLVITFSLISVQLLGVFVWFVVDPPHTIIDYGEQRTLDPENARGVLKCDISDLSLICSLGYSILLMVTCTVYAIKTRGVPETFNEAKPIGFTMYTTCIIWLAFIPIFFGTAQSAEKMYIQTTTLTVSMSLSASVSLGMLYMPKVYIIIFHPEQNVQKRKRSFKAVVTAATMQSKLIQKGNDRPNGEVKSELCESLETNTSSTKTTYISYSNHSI
On the technique in general: Calcium assays in cells follow changes in intracellular calcium, usually with a dye or a luminescent sensor.
Turning to `O=C(Nc1nc(-c2ccccc2)c(-c2ccccc2)o1)c1ccc(F)cc1`, the outcome was “inactive; 0”.

For the compound `CCCCn1c(=S)[nH]c2c(oc3ccc(Cl)cc32)c1=O`, the outcome was “inactive; 0”.

Take `Cc1cccc(NC(=S)NC(=O)c2ccco2)n1`: the outcome is “inactive; 0”.

On to `CC(C)c1nc(N2CCOCC2)c(C#N)c2c1CCCC2`, for which the outcome was “inactive; 0”.

On to `CCC1(c2ccc(Cl)cc2)NC(=S)N(c2ccccc2)N1` (stereo not drawn), for which the outcome is “inactive; 0”.

On to `CSc1nc(-c2ccccc2)[nH]c(=S)c1C(C)=O`, for which the outcome was “inactive; 0”.

Consider `Cc1ccc(C)c(OCC(=O)Nc2nc3ccc([N+](=O)[O-])cc3s2)c1C`, for which the outcome is “inactive; 0”.

For the compound `CCCc1ccc(OCC(=O)NNC(=S)NC(=O)c2ccco2)cc1`, the outcome was “inactive; 3”.

As for `C=CCN(CC=C)C(=S)NC(=O)c1ccc([N+](=O)[O-])cc1`, the outcome was “inactive; 0”.

Take `COc1cc(/C=C(\C#N)C(=O)Nc2cccnc2)ccc1OC(C)C`: the outcome was “active; 2”.

Turning to `COc1ccc(CNc2nc(-c3cccnc3)nn2C(=O)c2ccco2)cc1`, the outcome is “active; 2”.

Regarding `COc1ccc2nc(N3C(=O)/C(=C/c4ccccc4)NC3=S)sc2c1`, the outcome is “inactive; 0”.

Turning to `O=C1OC2(CCCCC2)OC(=O)C1=CNc1nc2ccccc2s1`, the outcome was “inactive; 0”.

Turning to `C=CCNC(=S)Nc1sc2c(c1C(=O)OCC)CC(C(C)C)OC2` (stereo not drawn), the outcome was “inactive; 0”.

Take `O=C(N/N=C(\c1ccccc1)c1cccnc1)C(O)(c1ccccc1)c1ccccc1`: the outcome is “inactive; 0”.

On to `O=C(COc1ccccc1)NC(=S)Nc1cccc([N+](=O)[O-])c1`, for which the outcome was “inactive; 0”.

In the case of `COc1ccc(C2=Nn3c(nnc3C3CCCCC3)SC2)cc1OC`, the outcome is “active; 2”.

Consider `Cc1ccccc1OCC(=O)NNC(=S)NC(=O)c1ccco1`, for which the outcome was “active; 1”.

Consider `CCCCN(CCCC)C(=S)NC(=O)C(C)(C)C`, for which the outcome was “inactive; 0”.

Take `CCc1cccc(NC(=O)CSC2=NS(=O)(=O)c3ccccc32)c1`: the outcome is “inactive; 0”.

As for `CC12CCC(C(=O)N(CSC(=S)N/N=C\c3ccccc3)C1=O)C2(C)C` (stereo not drawn), the outcome was “inactive; 0”.

On to `Cc1ccc(-c2cc(-c3ccccc3)[nH]c(=S)c2C#N)cc1`, for which the outcome was “inactive; 0”.

Consider `O=C(NC(=S)N1CCCCC1)c1cccs1`, for which the outcome is “inactive; 0”.

For the compound `Cc1ccc(-n2ncc3c(SCc4ccccc4)ncnc32)cc1`, the outcome is “inactive; 0”.

Take `O=C1Nc2ccccc2C12OCC1(CO2)COC2(OC1)C(=O)Nc1ccccc12` (stereo not drawn): the outcome is “active; 2”.

Turning to `CCOC(=O)c1sc(NC(=S)NC(=O)c2ccco2)nc1C`, the outcome was “inactive; 0”.

With `S=c1[nH]cnc2scc(-c3ccccc3)c12`, the outcome was “inactive; 0”.

`COc1ccc(-c2nnc3sc(C4CCCCC4)nn23)cc1OC`: the outcome was “active; 2”.

`Cc1ccc(C(=O)CC(=O)c2cc(Cl)ccc2O)cc1`: the outcome was “inactive; 0”.

Consider `O=C(Nc1ccccc1)c1ccccc1NS(=O)(=O)c1ccc(Cl)s1`, for which the outcome was “active; 1”.

Consider `O=C(NN=C(Cc1ccccc1)Cc1ccccc1)c1ccc(F)cc1`, for which the outcome is “inactive; 0”.

As for `O=C1c2ccccc2NC(c2ccc(-c3ccc(Br)cc3)o2)N1O` (stereo not drawn), the outcome is “inactive; 0”.

In the case of `COc1ccccc1C(=O)NNC(=S)NC(=O)c1sc2ccccc2c1Cl`, the outcome was “active; 1”.

Consider `COC(=O)c1ccccc1NC(=S)NC(=O)COc1ccccc1`, for which the outcome is “inactive; 0”.

Turning to `Cc1ccc2c(c1)NC(=O)CC(c1ccccc1)=N2`, the outcome was “active; 2”.

As for `Cc1cc(C)c2nc(SCC(=O)NCCC3=CCCCC3)cc(C)c2c1`, the outcome was “inactive; 0”.

With `O=C(NC(=S)N1CCN(c2ccc(Cl)cc2[N+](=O)[O-])CC1)c1ccco1`, the outcome was “inactive; 0”.

With `CC(Oc1ccc(Cl)cc1Cl)C(=O)NC(=S)N1CCc2ccccc21` (stereo not drawn), the outcome is “inactive; 0”.

Turning to `O=S(=O)(Nc1ccccc1N1CCCCC1)c1ccc(Cl)s1`, the outcome is “inactive; 0”.

In the case of `CN(C)CCCNC(=O)c1ccc(-c2nc(-c3ccc(Cl)cc3)cs2)cc1`, the outcome was “inactive; 0”.

As to `COc1ccc(C(=O)NC(=S)NNC(=O)CCc2ccccc2)cc1`, the outcome is “active; 1”.

For `O=C(N/N=C/c1ccccn1)c1ccc(Br)cc1`, the outcome was “inactive; 0”.

In the case of `Cc1cccc(NC(=O)NC(=S)NC(=O)c2ccccc2)c1`, the outcome was “inactive; 0”.

`COC(=O)C1=NN(C(=O)c2ccc(Cl)cc2)C(O)(c2ccccc2)C1` (stereo not drawn): the outcome is “inactive; 4”.

Consider `O=C1CN(C(=O)CSc2nc3cc(Cl)ccc3c(=O)n2Cc2ccccc2)c2ccccc2N1`, for which the outcome was “inactive; 0”.

In the case of `C=CCNC(=S)Nc1sc2c(c1C(=O)OCC)CC(C)(CC)OC2` (stereo not drawn), the outcome is “inactive; 0”.

With `O=c1c2ccc(Cl)cc2nc(-c2cccc(C(F)(F)F)c2)n1O`, the outcome is “inactive; 3”.

In the case of `COC(=O)c1ccc(C(=O)NC(=S)Nc2nc3c(s2)CCCC3)cc1`, the outcome is “inactive; 0”.

Consider `Cc1ccc(Nc2cc(C)nn2-c2nc(C)cc(=O)[nH]2)cc1`, for which the outcome was “active; -1”.

In the case of `Cc1cccc(C(=O)NNC(=O)C(=O)NC(C)(C)C)c1`, the outcome is “inactive; 0”.

In the case of `CCOC(=O)c1c(NS(=O)(=O)Cc2ccccc2)sc2c1CCCC2`, the outcome was “inactive; 0”.

As to `CSCSC1=C(C#N)C(c2ccccc2Cl)C(C(C)=O)=C(C)N1` (stereo not drawn), the outcome was “inactive; 0”.

Take `O=C(NC(=S)N1CCN(c2ccc([N+](=O)[O-])cc2)CC1)c1ccc(F)cc1`: the outcome is “inactive; 0”.

Consider `CCCc1ccc(C(=O)N2CCN(c3ccccc3OCC)CC2)cc1`, for which the outcome was “inactive; 0”.

For `CCCn1c(=O)c2ccccc2n2c(SCCOc3ccccc3F)nnc12`, the outcome was “active; 2”.

As for `Cc1cccc(C(=O)NC(=S)NNC(=O)c2ccc(Cl)cc2)c1`, the outcome was “active; 1”.

Consider `COc1ccc(C(=O)NC(=S)N(Cc2ccccc2)Cc2ccccc2)cc1`, for which the outcome is “inactive; 0”.

Regarding `Cc1ccc(C)c(NC(=S)NNC(=O)c2csc3c2CCCC3)c1`, the outcome is “inactive; 0”.

For `COc1ccc(N2CCCn3c2nc2c3c(=O)n(Cc3ccccc3F)c(=O)n2C)c(OC)c1`, the outcome was “inactive; 0”.

Turning to `Cc1cc(C)c2nc(NC(=O)c3cc(C)on3)sc2c1`, the outcome was “inactive; 0”.

Take `O=c1c2cc(Br)ccc2nc(-c2cccc(C(F)(F)F)c2)n1O`: the outcome was “active; 1”.

Consider `Cc1ccc(CSc2ncnc3c2cnn3-c2ccc(C)cc2)cc1`, for which the outcome was “inactive; 0”.

For `Cn1c(=O)c2c(nc3sccn32)n(C)c1=O`, the outcome is “inactive; 0”.

For the compound `Fc1ccc2nc(-c3ccccc3)nc(SCc3nnc(-c4ccccc4)o3)c2c1`, the outcome is “inactive; 0”.

Consider `CCOC(=O)c1ccc(NC(=S)NC(=O)COc2ccccc2)cc1`, for which the outcome was “inactive; 0”.

In the case of `CCOC(=O)c1ccc(NC(=S)NC2CCCC2)cc1`, the outcome was “inactive; 4”.

On to `CCCCCC(=O)NC(=S)NNC(=O)c1ccc([N+](=O)[O-])cc1`, for which the outcome was “active; 1”.

In the case of `C=CCn1c(=S)[nH]c2ccccc2c1=O`, the outcome is “inactive; 0”.

Take `Fc1ccc(/C=N/n2c(-c3cccs3)n[nH]c2=S)cc1`: the outcome was “inactive; 0”.

For the compound `Cn1c(=O)c2c(nc(-n3ccnc3)n2Cc2ccccc2)n(C)c1=O`, the outcome is “inactive; 0”.

`CCc1cc(C(=O)NNC(=S)Nc2cc(C)ccc2C)cs1`: the outcome is “inactive; 0”.

For `O=C1OCCC1Sc1nc2cc(Cl)ccc2n1Cc1ccccc1` (stereo not drawn), the outcome was “active; 2”.

As for `Cc1ccccc1C(=O)Nc1ccccc1C(=O)N/N=C\c1ccco1`, the outcome was “inactive; 0”.

`Cc1[nH]n2c(=O)cc(C(C)(C)C)nc2c1-c1ccccc1`: the outcome was “inactive; 0”.

For the compound `Cc1ccc(-c2csc3nc[nH]c(=S)c23)cc1C`, the outcome was “inactive; 0”.

For `O=C(NC(=S)NCCc1ccccc1)c1ccccc1`, the outcome was “inactive; 0”.

With `O=C(Nc1nnc(-c2ccccc2Cl)o1)c1nc2ccccc2s1`, the outcome was “active; 1”.

Turning to `COC(=O)c1ccccc1NC(=S)NC(=O)COc1ccc(C)cc1`, the outcome is “inactive; 0”.

As for `C=COCCNC(=O)Nc1ccc(Cl)c(Cl)c1`, the outcome is “inactive; 4”.

Regarding `CC(C)Sc1nc2c(c(=O)[nH]1)C(c1cccs1)C1=C(CC(C)(C)CC1=O)N2` (stereo not drawn), the outcome is “inactive; 0”.

Consider `Cc1cccc(OCC(=O)Nc2ccccc2N2CCN(C(=O)C(C)C)CC2)c1C`, for which the outcome was “inactive; 0”.

Take `Cn1c(N2CCCC2)nc2c1c(=O)n(Cc1ccc(Cl)cc1)c(=O)n2C`: the outcome is “active; 2”.

In the case of `COC(=O)c1ccc(NS(=O)(=O)c2ccc(SC)cc2)cc1`, the outcome is “inactive; 0”.

For the compound `COc1ccc(-c2cc(C(F)(F)F)c3c(n2)sc2c(O)cc(=O)[nH]c23)c(OC)c1`, the outcome was “active; 2”.

On to `CCOC(=O)c1ccccc1NC(=O)CSc1nnc(Cc2cccn2C)n1-c1ccc(C)cc1`, for which the outcome was “inactive; 0”.

As to `COc1ccc(N2CCN(c3nc4c(c(=O)n(C)c(=O)n4C)n3Cc3ccccc3)CC2)cc1`, the outcome is “inactive; 0”.

Consider `Cc1ccc(OCC(=O)NNC(=O)C(C)Sc2ncnc3sc(C)c(C)c23)cc1` (stereo not drawn), for which the outcome is “inactive; 0”.

Regarding `O=C(O)c1ccccc1C(=O)Nc1ccc(-c2csc(-c3ccccc3)n2)cc1`, the outcome was “active; 1”.

For `Cc1cccc(C(=O)NC(=S)Nc2ccccc2C(F)(F)F)c1`, the outcome was “inactive; 0”.

Take `S=C(Nc1ccccc1Cl)Nc1ccc(Cl)cc1Cl`: the outcome was “inactive; 0”.

For `CCCCNC(=S)NC(=O)c1ccc(Cl)cc1Cl`, the outcome is “inactive; 0”.

Take `C/C(=N\NC(=O)c1cccc(F)c1)c1ccc(Br)s1`: the outcome was “active; 1”.

Take `CCCn1c(=O)c2ccccc2n2c(SCC(=O)N3CCc4ccccc4C3)nnc12`: the outcome is “inactive; 0”.

In the case of `COC(=O)CSC1=NS(=O)(=O)c2ccccc21`, the outcome is “active; -1”.

As to `CC(=O)c1c(N2CCCC2)[nH]c(-c2ccccc2)nc1=S`, the outcome is “active; 2”.

For `CCc1ccc(Nc2nc3ccccc3c(=O)s2)cc1`, the outcome was “inactive; 0”.

As for `COc1ccccc1C(=O)NNC(=S)NC(=O)c1ccco1`, the outcome is “inactive; 4”.

Regarding `CC(=O)Nc1ccc(C(=O)CSc2nc3ccc(C)cc3[nH]2)cc1`, the outcome is “inactive; 0”.

For `O=C(N/N=C\c1cc(Br)c(Br)o1)c1cncc(Br)c1`, the outcome is “inactive; 0”.

For the compound `Cc1cc(C)c2[nH]c(=S)cc(C)c2c1`, the outcome is “inactive; 0”.

For the compound `Cc1ccc(-c2csc3ncnc(N4CCN(C(=O)c5ccccc5)CC4)c23)cc1`, the outcome is “inactive; 0”.

As for `O=C(NC(=S)Nc1ccccc1)c1csnn1`, the outcome is “inactive; 0”.

As for `O=C(NC(=S)Nc1ccccc1Cl)c1csnn1`, the outcome is “inactive; 0”.

For `O=C(NC(=S)N1CCN(c2ccc(C(F)(F)F)cc2[N+](=O)[O-])CC1)c1cccs1`, the outcome was “inactive; 0”.

For the compound `COc1ccc(C(=O)NNC(=S)NC(=O)c2ccco2)cc1`, the outcome was “inactive; 4”.

As to `O=c1c2ccccc2[nH]c(=S)n1CCCN1CCN(C2CCCCC2)CC1`, the outcome was “inactive; 0”.

On to `C=CCN(CC=C)C(=S)NC(=O)c1ccc(C)c(Br)c1`, for which the outcome was “inactive; 0”.

Regarding `CCCOc1ccc(C(=O)NNC(=S)NC(=O)CC)cc1`, the outcome was “inactive; 0”.
